Assay results reported in ChEMBL document CHEMBL4138102, “Design, synthesis and evaluation of azaacridine derivatives as dual-target EGFR and Src kinase inhibitors for antitumor treatment” (Eur J Med Chem, 2017).
Each block holds one compound with its values, some of them ahead of it.

Tests used:
K562 [1] = assay: Induction of apoptosis in human K562 cells assessed as early apoptotic cells at 0.1 uM after 48 hrs by Annexin V-FITC/propidium iodide based flow cytometric analysis (reference value: 4.68%); assay type: functional
K562 [2] = assay: Induction of apoptosis in human K562 cells assessed as early apoptotic cells at 1 uM after 48 hrs by Annexin V-FITC/propidium iodide based flow cytometric analysis (reference value: 4.68%); assay type: functional
K562 [3] = assay: Induction of apoptosis in human K562 cells assessed as necrotic cells at 0.01 uM after 48 hrs by Annexin V-FITC/propidium iodide based flow cytometric analysis (reference value: 0.22%); assay type: functional
K562 [4] = assay: Induction of apoptosis in human K562 cells assessed as late apoptotic cells at 0.01 uM after 48 hrs by Annexin V-FITC/propidium iodide based flow cytometric analysis (reference value: 2.49%); assay type: functional
A549 [5] = assay: Downregulation of EGFR protein expression in human A549 cells after 48 hrs by Western blot analysis; assay type: functional, cell-based
Procedure, shortened: (§1)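 Cells exposed to 0, 0.1, 0.5 and 2.5 µM for 48 h, then lysed and protein quantified. Equal protein loads run on 10% SDS-PAGE, transferred to PVDF and probed for EGFR, p-EGFR, Src and p-Src with HRP secondaries and luminescence detection. Band density expressed as percentage of β-actin.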

[6] = target: Epidermal growth factor receptor (Homo sapiens) (UniProt P00533); assay: Inhibition of EGFR phosphorylation in human A549 cells by measuring EGFR phosphorylated protein level up to 2.5 uM after 48 hrs by Western blot analysis (reference value: 50.21%); assay type: cell-based; parameters: scale not given: the % may be the effect or the level left; procedure, shortened: as §1
Chain of Epidermal growth factor receptor (Homo sapiens) (P00533 whole entry): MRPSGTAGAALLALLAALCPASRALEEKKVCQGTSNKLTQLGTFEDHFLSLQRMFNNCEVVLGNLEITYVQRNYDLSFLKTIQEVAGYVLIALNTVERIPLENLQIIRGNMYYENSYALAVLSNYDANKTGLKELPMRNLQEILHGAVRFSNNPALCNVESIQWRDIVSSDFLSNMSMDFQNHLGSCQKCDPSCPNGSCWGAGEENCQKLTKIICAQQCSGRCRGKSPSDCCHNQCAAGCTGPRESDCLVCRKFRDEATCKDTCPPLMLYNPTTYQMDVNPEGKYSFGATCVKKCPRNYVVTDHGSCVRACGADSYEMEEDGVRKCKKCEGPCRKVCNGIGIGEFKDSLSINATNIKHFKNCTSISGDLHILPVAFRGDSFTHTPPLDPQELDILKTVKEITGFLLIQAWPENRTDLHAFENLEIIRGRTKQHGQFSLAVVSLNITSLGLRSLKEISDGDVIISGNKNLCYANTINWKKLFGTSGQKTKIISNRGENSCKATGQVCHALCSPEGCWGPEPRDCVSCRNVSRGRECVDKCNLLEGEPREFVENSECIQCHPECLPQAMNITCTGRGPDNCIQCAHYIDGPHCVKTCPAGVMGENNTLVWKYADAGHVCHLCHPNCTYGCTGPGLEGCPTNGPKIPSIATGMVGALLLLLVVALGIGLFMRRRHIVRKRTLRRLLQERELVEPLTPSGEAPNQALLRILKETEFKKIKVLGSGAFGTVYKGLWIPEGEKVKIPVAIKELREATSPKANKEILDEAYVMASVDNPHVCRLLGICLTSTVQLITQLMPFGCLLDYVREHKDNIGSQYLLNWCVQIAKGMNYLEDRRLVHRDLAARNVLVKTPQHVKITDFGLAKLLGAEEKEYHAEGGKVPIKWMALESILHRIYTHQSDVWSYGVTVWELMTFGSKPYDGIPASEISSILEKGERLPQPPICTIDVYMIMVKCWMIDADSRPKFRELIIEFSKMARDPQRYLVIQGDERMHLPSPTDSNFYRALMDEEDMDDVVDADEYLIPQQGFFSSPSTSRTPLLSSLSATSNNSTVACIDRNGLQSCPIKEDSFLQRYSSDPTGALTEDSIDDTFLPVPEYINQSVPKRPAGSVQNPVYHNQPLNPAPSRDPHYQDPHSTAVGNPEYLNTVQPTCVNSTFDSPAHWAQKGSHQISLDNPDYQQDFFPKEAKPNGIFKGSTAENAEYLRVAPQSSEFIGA

A549 [7] = assay: Downregulation of EGFR protein expression in human A549 cells by measuring EGFR level up to 2.5 uM after 48 hrs by Western blot analysis (reference value: 48.02%); assay type: functional; procedure, shortened: as §1
[8] = target: Epidermal growth factor receptor (Homo sapiens) (UniProt P00533); assay: Inhibition of EGFR phosphorylation in human A549 cells after 48 hrs by Western blot analysis; assay type: cell-based; procedure, shortened: as §1
K562 [9] = assay: Induction of apoptosis in human K562 cells assessed as late apoptotic cells at 0.1 uM after 48 hrs by Annexin V-FITC/propidium iodide based flow cytometric analysis (reference value: 2.49%); assay type: functional
A549 [10] = assay: Downregulation of SRC protein expression in human A549 cells after 48 hrs by Western blot analysis; assay type: functional, cell-based; procedure, shortened: as §1
[11] = target: Proto-oncogene tyrosine-protein kinase Src (Homo sapiens) (UniProt P12931); assay: Inhibition of SRC (unknown origin) at 1 uM after 15 mins by luminescence assay relative to control
Chain of Proto-oncogene tyrosine-protein kinase Src (Homo sapiens) (P12931 2-536 limits assumed): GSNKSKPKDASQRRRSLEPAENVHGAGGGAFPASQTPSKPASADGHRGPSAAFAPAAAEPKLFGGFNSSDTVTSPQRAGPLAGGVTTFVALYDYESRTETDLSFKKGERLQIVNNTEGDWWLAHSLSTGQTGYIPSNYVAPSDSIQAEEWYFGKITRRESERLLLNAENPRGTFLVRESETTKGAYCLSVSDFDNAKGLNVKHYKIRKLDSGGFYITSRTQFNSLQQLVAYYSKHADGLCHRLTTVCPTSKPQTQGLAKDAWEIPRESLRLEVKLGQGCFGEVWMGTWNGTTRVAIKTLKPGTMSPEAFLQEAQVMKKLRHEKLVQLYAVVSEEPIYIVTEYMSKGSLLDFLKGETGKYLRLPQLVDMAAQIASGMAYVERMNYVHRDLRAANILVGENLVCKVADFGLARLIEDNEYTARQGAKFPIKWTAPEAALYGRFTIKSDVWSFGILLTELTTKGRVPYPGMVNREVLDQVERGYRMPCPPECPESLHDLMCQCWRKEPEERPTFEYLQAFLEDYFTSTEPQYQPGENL
Procedure, shortened: (§2)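 Contract HTRF-format assay: enzyme, substrate, ATP and compound mixed in 50 mM HEPES/NaOH pH 7.0, 0.02% NaN₃, 0.01% BSA, 0.1 mM orthovanadate, 5 mM MgCl₂, 1 mM DTT. Incubated 15 min at room temperature with compound in 2.5% DMSO. Streptavidin-XL665 and TK antibody europium cryptate added in KF/EDTA buffer; signal read on EnVision; % inhibition computed.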

A549 [12] = assay: Antiinvasive activity in human A549 cells at 0.1 uM preincubated for 6 hrs followed by cell seeding on the inserts to reach confluence for 12 hrs measured after 24 hrs by trypan blue staining-based bright-field light microscopic analysis relative to control; assay type: functional
Procedure, shortened: (§3)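 A549 cells pretreated with compound for 6 h, seeded on fibronectin-coated 8 µm pore invasion inserts to reach confluence over 12 h, then cultured another 24 h with drug. Cells fixed in 4% formaldehyde, non-invading cells swabbed off, invaders stained with 0.08% trypan blue for 15 min. Five random bright-field views counted; mean ± SEM of five experiments versus control.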

[13] = target: Proto-oncogene tyrosine-protein kinase Src (Homo sapiens) (UniProt P12931); assay: Inhibition of SRC phosphorylation in human A549 cells after 48 hrs by Western blot analysis; assay type: cell-based; procedure, shortened: as §1
A549 [14] = assay: Antiinvasive activity in human A549 cells at 1 uM preincubated for 6 hrs followed by cell seeding on the inserts to reach confluence for 12 hrs measured after 24 hrs by trypan blue staining-based bright-field light microscopic analysis relative to control; assay type: functional; procedure, shortened: as §3
K562 [15] = assay: Induction of apoptosis in human K562 cells assessed as early apoptotic cells at 0.01 uM after 48 hrs by Annexin V-FITC/propidium iodide based flow cytometric analysis (reference value: 4.68%); assay type: functional
K562 [16] = assay: Induction of apoptosis in human K562 cells after 48 hrs by Annexin V-FITC/propidium iodide based flow cytometric analysis; assay type: functional, cell-based
Calf thymus DNA [17] = assay: Binding affinity to calf thymus DNA by UV-visible absorption spectral analysis; assay type: nucleic-acid assay; details: Bos taurus
K562 [18] = assay: Induction of apoptosis in human K562 cells assessed as necrotic cells at 1 uM after 48 hrs by Annexin V-FITC/propidium iodide based flow cytometric analysis (reference value: 0.22%); assay type: functional
A549 [19] = assay: Antiproliferative activity against human A549 cells after 48 hrs by MTT assay; assay type: functional, cell-based; details: A549, 48 h
Procedure, shortened: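 A549 seeded at 5-7 × 10³ cells per well and incubated overnight at 37 °C, 5% CO₂. Medium then replaced with fresh medium holding graded compound concentrations or equal DMSO, 48 h. MTT (5 mg mL^-1 solution) added for 4 h, formazan dissolved in DMSO, absorbance read at 490 nm; IC₅₀ derived.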

K562 [20] = assay: Induction of apoptosis in human K562 cells assessed as late apoptotic cells at 1 uM after 48 hrs by Annexin V-FITC/propidium iodide based flow cytometric analysis (reference value: 2.49%); assay type: functional
[21] = target: Epidermal growth factor receptor (Homo sapiens) (UniProt P00533); assay: Inhibition of EGFR (unknown origin) at 10 uM after 15 mins by luminescence assay relative to control; procedure, shortened: as §2
Calf thymus DNA [22] = assay: Binding affinity to calf thymus DNA by fluorescence titration method; assay type: nucleic-acid assay; details: Bos taurus
K562 [23] = assay: Antiproliferative activity against human K562 cells after 48 hrs by MTT assay; assay type: functional, cell-based; details: K562, 48 h
Procedure, shortened: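 K562 at 7×10⁵ cells mL^-1 seeded and held 12 h at 37 °C, 5% CO₂. Compound added in triplicate per concentration for 48 h. MTT (5 mg mL^-1 solution) added for 4 h at 37 °C, formazan dissolved in DMSO, absorbance read at 490 nm; IC₅₀ derived.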

K562 [24] = assay: Induction of apoptosis in human K562 cells assessed as necrotic cells at 0.1 uM after 48 hrs by Annexin V-FITC/propidium iodide based flow cytometric analysis (reference value: 0.22%); assay type: functional
[25] = target: Epidermal growth factor receptor (Homo sapiens) (UniProt P00533); assay: Inhibition of EGFR (unknown origin) at 1 uM after 15 mins by luminescence assay relative to control; procedure, shortened: as §2

SMILES: COc1cccc(NC(=O)Nc2ccc(Nc3ncnc4c3Cc3ccccc3N4)cc2)c1
IC50 (A549 [19]): 13.4 µM
inhibition [21]: 24.9%
IC50 (K562 [23]): 3.62 µM

SMILES: Cc1cccc(NC(=O)Nc2ccc(Nc3ncnc4c3Cc3ccccc3N4)cc2)c1
IC50 (A549 [19]): > 25 µM
inhibition [21]: 65.4%
IC50 (K562 [23]): 6.97 µM

SMILES: COc1cccc(C(=O)Nc2cccc(Nc3ncnc4c3Cc3ccccc3N4)c2)c1
IC50 (A549 [19]): 13.5 µM
inhibition [21]: 31.9%
IC50 (K562 [23]): 3.08 µM

SMILES: O=C(Nc1ccc(Nc2ncnc3c2Cc2ccccc2N3)cc1)Nc1cccc(Cl)c1
IC50 (A549 [19]): 17.9 µM
inhibition [21]: 42.1%
IC50 (K562 [23]): 3.08 µM

SMILES: O=C(Nc1ccc(Nc2ncnc3c2Cc2ccccc2N3)cc1)c1ccccc1
IC50 (A549 [19]): 14.3 µM
inhibition [21]: 12.6%
IC50 (K562 [23]): 2.52 µM

SMILES: O=C(Nc1cccc(Nc2ncnc3c2Cc2ccccc2N3)c1)c1ccccc1
IC50 (A549 [19]): 18.3 µM
inhibition [21]: 30.7%
IC50 (K562 [23]): 3.11 µM

SMILES: O=C(Nc1ccc(Nc2ncnc3c2Cc2ccccc2N3)cc1)c1cccc(Cl)c1
IC50 (A549 [19]): 20.7 µM
inhibition [21]: 30.9%
IC50 (K562 [23]): 0.41 µM

SMILES: O=C(Nc1ccccc1)Nc1ccc(Nc2ncnc3c2Cc2ccccc2N3)cc1
IC50 (A549 [19]): 18 µM
inhibition [21]: 32%
IC50 (K562 [23]): 5.08 µM

SMILES: O=C(Nc1ccc(Nc2ncnc3c2Cc2ccccc2N3)cc1)c1cccc(C(F)(F)F)c1
inhibition [25]: 52.4%
IC50 (A549 [19]): 12.2 µM
inhibition [21]: 95.4%
IC50 (K562 [23]): 1.32 µM

SMILES: Cc1cccc(C(=O)Nc2cccc(Nc3ncnc4c3Cc3ccccc3N4)c2)c1
IC50 (A549 [19]): > 25 µM
inhibition [21]: 53%
IC50 (K562 [23]): 4.9 µM

SMILES: O=C(Nc1cccc(Nc2ncnc3c2Cc2ccccc2N3)c1)c1cccc(Cl)c1
IC50 (A549 [19]): 12.3 µM
inhibition [21]: 30.2%
IC50 (K562 [23]): 1.21 µM

SMILES: O=C(Nc1cccc(Nc2ncnc3c2Cc2ccccc2N3)c1)c1cccc(C(F)(F)F)c1
IC50 (A549 [19]): 9.58 µM
inhibition [21]: 16.3%
IC50 (K562 [23]): 1.89 µM

SMILES: Cc1cccc(C(=O)Nc2ccc(Nc3ncnc4c3Cc3ccccc3N4)cc2)c1
IC50 (A549 [19]): 24.8 µM
inhibition [21]: 51.1%
IC50 (K562 [23]): 3.62 µM

SMILES: COc1cccc(C(=O)Nc2ccc(Nc3ncnc4c3Cc3ccccc3N4)cc2)c1
IC50 (A549 [19]): 14.1 µM
inhibition [21]: 35.4%
IC50 (K562 [23]): 2.16 µM

Now those with a lower IC50 (A549 [19]), led by results:

Activity [6]: 3.11%
inhibition [8]: Dose-dependent effect
inhibition [11]: 72.1%
inhibition [13]: Dose-dependent effect
Kb (Calf thymus DNA [17]): 4.16 ×10³ /M
IC50 (A549 [19]): 0.253 µM
inhibition [21]: 33.1 to 33.5%
K (Calf thymus DNA [22]): 973 M⁻¹
IC50 (K562 [23]): 0.22 µM
SMILES: O=C(Nc1ccc(Nc2ncnc3c2Cc2ccccc2N3)cc1)c1cccc(F)c1
Activity (K562 [1]): 18.82%
Activity (K562 [2]): 4.19%
Activity (K562 [3]): 0.17%
Activity (K562 [4]): 3.06%
Activity (A549 [5]): Dose-dependent effect
Activity (A549 [7]): 3.03%
Activity (K562 [9]): 27.11%
Activity (A549 [10]): Dose-dependent effect
inhibition at 0.1 µM (A549 [12]): 52.5%
inhibition at 1 µM (A549 [14]): 82.8%
Activity (K562 [15]): 11.14%
Activity (K562 [16]): Dose-dependent effect
Activity (K562 [18]): 0.77%
Activity (K562 [20]): 45.15%
Activity (K562 [24]): 1.06%

IC50 (A549 [19]): 9.26 µM
inhibition [21]: 35.4%
IC50 (K562 [23]): 3.35 µM
SMILES: O=C(Nc1ccc(Nc2ncnc3c2Cc2ccccc2N3)cc1)Nc1cccc(C(F)(F)F)c1

IC50 (A549 [19]): 9.05 µM
inhibition [21]: 24.5%
IC50 (K562 [23]): 0.72 µM
SMILES: O=C(Nc1cccc(Nc2ncnc3c2Cc2ccccc2N3)c1)c1cccc(F)c1

IC50 (A549 [19]): 6.82 µM
inhibition [21]: 55.4%
IC50 (K562 [23]): 3.14 µM
SMILES: O=C(Nc1ccc(Nc2ncnc3c2Cc2ccccc2N3)cc1)Nc1cccc(F)c1

IC50 (A549 [19]): 4.56 µM
SMILES: Cc1ccc(NC(=O)c2ccc(CN3CCN(C)CC3)cc2)cc1Nc1nccc(-c2cccnc2)n1 [IMATINIB]

IC50 (A549 [19]): 9.03 µM
inhibition [21]: 21.4%
SMILES: COc1ccc2c(Nc3ccc(NC(=O)Nc4ccccc4)cc3)c3ccccc3nc2c1
